Values after ≈ are worked out from the molar mass of the structure shown.
What was measured:
[1] = Antitubercular activity against Mycobacterium bovis BCG ATCC 35743 dormant stage measured on day 12 by nitrate reductase based two-fold dilution assay; assay type: functional, Mycobacterium bovis BCG str. ATCC 35743; conditions: Mycobacterium tuberculosis variant bovis BCG, ATCC 35743, 288 h
Pseudomonas aeruginosa [2] = assay: Growth inhibition of Pseudomonas aeruginosa at 10 ug/ml; assay type: functional; conditions: read-out: GI
[3] = Selectivity index, ratio of GI50 for human HCT116 cells to MIC90 for Mycobacterium bovis BCG ATCC 35743 dormant stage; assay type: toxicity, cell-based, HCT-116; conditions: read-out: Selectivity Index
Procedure, shortened: (§1)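 Cytotoxicity was measured on human MCF-7, HCT116 and THP-1 cells by MTT assay, with paclitaxel as reference. The selectivity index is GI50 for the given cell line divided by MIC90 for the given mycobacterial strain and stage.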

Escherichia coli [4] = assay: Growth inhibition of Escherichia coli at 3 ug/ml; assay type: functional; conditions: read-out: GI
Procedure, shortened: (§2)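 Screened against Gram-negative E. coli and P. aeruginosa and Gram-positive S. aureus and B. subtilis. Compound was tested at 3 µg/ml, and the read-out is percent growth inhibition.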

Bacillus subtilis [5] = assay: Growth inhibition of Bacillus subtilis at 3 ug/ml; assay type: functional; conditions: read-out: GI; procedure, shortened: as §2
[6] = Antitubercular activity against Mycobacterium tuberculosis H37Ra ATCC 25177 dormant stage infected in human THP1 cells measured on day 12 by nitrate reductase assay; assay type: functional, THP-1; conditions: ATCC 25177, 288 h
[7] = Antitubercular activity against Mycobacterium tuberculosis H37Ra ATCC 25177 active stage measured on day 8 by XTT reduction menadione based two-fold dilution assay; assay type: functional; conditions: ATCC 25177, 192 h
Procedure, shortened: (§3)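 M. tuberculosis H37Ra ATCC 25177 was exposed to 0.7–100 μg/mL in two-fold steps (0.7, 1.5, 3.1 … 100). Active stage was read after 8 days and dormant stage after 12 days of incubation. Inhibition was read by XTT reduction menadione assay (XRMA), absorbance 470 nm. MIC90 is the concentration giving ≥90% inhibition (µg/mL).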

[8] = Selectivity index, ratio of GI50 for human MCF7 cells to MIC90 for Mycobacterium tuberculosis H37Ra ATCC 25177 active stage; assay type: toxicity, cell-based; conditions: read-out: Selectivity Index
Procedure, shortened: (§4)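 Cytotoxicity was measured on human MCF-7, HCT116 and THP-1 cells by MTT assay, with paclitaxel as reference. GI50 is the concentration inhibiting 50% of cell growth. The selectivity index is GI50 for the given cell line divided by MIC90 for the given mycobacterial strain and stage.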

Escherichia coli [9] = assay: Growth inhibition of Escherichia coli at 30 ug/ml; assay type: functional; conditions: read-out: GI
[10] = Cytotoxicity against human HCT116 cells by MTT assay; assay type: toxicity, cell-based, HCT-116; conditions: for GI50: HCT116 cells; for GI90: hct-116
Bacillus subtilis [11] = assay: Growth inhibition of Bacillus subtilis at 30 ug/ml; assay type: functional; conditions: read-out: GI
Staphylococcus aureus [12] = assay: Growth inhibition of Staphylococcus aureus at 30 ug/ml; assay type: functional; conditions: read-out: GI
[13] = Selectivity index, ratio of GI50 for human THP1 cells to MIC90 for Mycobacterium tuberculosis H37Ra ATCC 25177 dormant stage; assay type: toxicity, cell-based, THP-1; conditions: read-out: Selectivity Index; procedure, shortened: as §1
[14] = Cytotoxicity against human MCF7 cells by MTT assay; assay type: toxicity, cell-based; conditions: for GI50: MCF7 cells; for GI90: mcf7
[15] = Selectivity index, ratio of GI50 for human HCT116 cells to MIC90 for Mycobacterium tuberculosis H37Ra ATCC 25177 active stage; assay type: toxicity, cell-based, HCT-116; conditions: read-out: Selectivity Index; procedure, shortened: as §4
[16] = Selectivity index, ratio of GI50 for human THP1 cells to MIC90 for Mycobacterium bovis BCG ATCC 35743 dormant stage; assay type: toxicity, cell-based, THP-1; conditions: read-out: Selectivity Index; procedure, shortened: as §1
Escherichia coli [17] = assay: Growth inhibition of Escherichia coli at 10 ug/ml; assay type: functional; conditions: read-out: GI
[18] = Antitubercular activity against Mycobacterium bovis BCG ATCC 35743 active stage measured on day 8 by nitrate reductase based two-fold dilution assay; assay type: functional, Mycobacterium bovis BCG str. ATCC 35743; conditions: Mycobacterium tuberculosis variant bovis BCG, ATCC 35743, 192 h
Staphylococcus aureus [19] = assay: Growth inhibition of Staphylococcus aureus at 3 ug/ml; assay type: functional; conditions: read-out: GI; procedure, shortened: as §2
Pseudomonas aeruginosa [20] = assay: Growth inhibition of Pseudomonas aeruginosa at 3 ug/ml; assay type: functional; conditions: read-out: GI; procedure, shortened: as §2
[21] = Selectivity index, ratio of GI50 for human MCF7 cells to MIC90 for Mycobacterium bovis BCG ATCC 35743 dormant stage; assay type: toxicity, cell-based; conditions: read-out: Selectivity Index; procedure, shortened: as §1
Bacillus subtilis [22] = assay: Growth inhibition of Bacillus subtilis at 10 ug/ml; assay type: functional; conditions: read-out: GI
Staphylococcus aureus [23] = assay: Growth inhibition of Staphylococcus aureus at 10 ug/ml; assay type: functional; conditions: read-out: GI
[24] = Antitubercular activity against Mycobacterium tuberculosis H37Ra ATCC 25177 active stage infected in human THP1 cells measured on day 8 by nitrate reductase assay; assay type: functional, THP-1; conditions: ATCC 25177, 192 h
[25] = Selectivity index, ratio of GI50 for human MCF7 cells to MIC90 for Mycobacterium tuberculosis H37Ra ATCC 25177 dormant stage; assay type: toxicity, cell-based; conditions: read-out: Selectivity Index; procedure, shortened: as §1
Pseudomonas aeruginosa [26] = assay: Growth inhibition of Pseudomonas aeruginosa at 30 ug/ml; assay type: functional; conditions: read-out: GI
[27] = Selectivity index, ratio of GI50 for human HCT116 cells to MIC90 for Mycobacterium bovis BCG ATCC 35743 active stage; assay type: toxicity, cell-based, HCT-116; conditions: read-out: Selectivity Index; procedure, shortened: as §4
[28] = Selectivity index, ratio of GI50 for human THP1 cells to MIC90 for Mycobacterium tuberculosis H37Ra ATCC 25177 active stage; assay type: toxicity, cell-based, THP-1; conditions: read-out: Selectivity Index; procedure, shortened: as §4
[29] = Selectivity index, ratio of GI50 for human THP1 cells to MIC90 for Mycobacterium bovis BCG ATCC 35743 active stage; assay type: toxicity, cell-based, THP-1; conditions: read-out: Selectivity Index; procedure, shortened: as §4
[30] = Antitubercular activity against Mycobacterium tuberculosis H37Ra ATCC 25177 dormant stage measured on day 12 by XTT reduction menadione based two-fold dilution assay; assay type: functional; conditions: ATCC 25177, 288 h; procedure, shortened: as §3
[31] = Cytotoxicity against human THP1 cells by MTT assay; assay type: toxicity, cell-based, THP-1; conditions: for GI50: THP1 cells; for GI90: thp-1
[32] = Selectivity index, ratio of GI50 for human MCF7 cells to MIC90 for Mycobacterium bovis BCG ATCC 35743 active stage; assay type: toxicity, cell-based; conditions: read-out: Selectivity Index; procedure, shortened: as §4
[33] = Selectivity index, ratio of GI50 for human HCT116 cells to MIC90 for Mycobacterium tuberculosis H37Ra ATCC 25177 dormant stage; assay type: toxicity, cell-based, HCT-116; conditions: read-out: Selectivity Index; procedure, shortened: as §1

| Structure (SMILES) | IC50 [1] | MIC90 [1] | inhibition of growth at 10 µg/mL (Pseudomonas aeruginosa [2]) | selectivity ratio [3] | inhibition of growth at 3 µg/mL (Escherichia coli [4]) | inhibition of growth at 3 µg/mL (Bacillus subtilis [5]) | MIC90 [6] | IC50 [7] | MIC90 [7] | selectivity ratio [8] | inhibition of growth at 30 µg/mL (Escherichia coli [9]) | GI50 [10] | GI90 [10] | inhibition of growth at 30 µg/mL (Bacillus subtilis [11]) | inhibition of growth at 30 µg/mL (Staphylococcus aureus [12]) | selectivity ratio [13] | GI50 [14] | GI90 [14] | selectivity ratio [15] | selectivity ratio [16] | also measured |
| --- | --- | --- | --- | --- | --- | --- | --- | --- | --- | --- | --- | --- | --- | --- | --- | --- | --- | --- | --- | --- | --- |
| C/C(=N\Nc1nc(-c2ccc(Br)cc2)cs1)c1sc(C)nc1C | 2.51 µg/mL (≈ 6.16 µM) | 10.6 µg/mL (≈ 26 µM) | 69.5% | 9 | 35.8% | 25.9% | 48.8 µg/mL (≈ 120 µM) | 0.15 µg/mL (≈ 0.368 µM) | 44.1 µg/mL (≈ 108 µM) | 2 | 82% | > 100 µg/mL | > 100 µg/mL | 79.5% | 81% | 2 | > 100 µg/mL | > 100 µg/mL | 2 | 9 | inhibition of growth at 10 µg/mL (Escherichia coli [17]): 70.7%; IC50 [18]: 1.6 µg/mL (≈ 3.93 µM); MIC90 [18]: 11.4 µg/mL (≈ 28 µM); inhibition of growth at 3 µg/mL (Staphylococcus aureus [19]): 31.2%; inhibition of growth at 3 µg/mL (Pseudomonas aeruginosa [20]): 30.5%; selectivity ratio [21]: 9; inhibition of growth at 10 µg/mL (Bacillus subtilis [22]): 66.4%; inhibition of growth at 10 µg/mL (Staphylococcus aureus [23]): 68.8%; MIC90 [24]: 47.9 µg/mL (≈ 118 µM); selectivity ratio [25]: 2; inhibition of growth at 30 µg/mL (Pseudomonas aeruginosa [26]): 82.1%; selectivity ratio [27]: 9; selectivity ratio [28]: 2; selectivity ratio [29]: 9; IC50 [30]: 0.66 µg/mL (≈ 1.62 µM); MIC90 [30]: 43.7 µg/mL (≈ 107 µM); GI50 [31]: > 100 µg/mL; GI90 [31]: > 100 µg/mL; selectivity ratio [32]: 9; selectivity ratio [33]: 2 |
| C/C(=N\Nc1nc(-c2ccc(F)cc2)cs1)c1sc(-c2ccccc2)nc1C | > 100 µg/mL | > 100 µg/mL | 73.2% | 1 | 72.5% | 68.5% | > 100 µg/mL | > 100 µg/mL | > 100 µg/mL | 1 | 74.7% | > 100 µg/mL | > 100 µg/mL | 71.1% | 73.2% | 1 | > 100 µg/mL | > 100 µg/mL | 1 | 1 | inhibition of growth at 10 µg/mL (Escherichia coli [17]): 74%; IC50 [18]: > 100 µg/mL; MIC90 [18]: > 100 µg/mL; inhibition of growth at 3 µg/mL (Staphylococcus aureus [19]): 70.7%; inhibition of growth at 3 µg/mL (Pseudomonas aeruginosa [20]): 71.5%; selectivity ratio [21]: 1; inhibition of growth at 10 µg/mL (Bacillus subtilis [22]): 70.2%; inhibition of growth at 10 µg/mL (Staphylococcus aureus [23]): 72.5%; MIC90 [24]: > 100 µg/mL; selectivity ratio [25]: 1; inhibition of growth at 30 µg/mL (Pseudomonas aeruginosa [26]): 74%; selectivity ratio [27]: 1; selectivity ratio [28]: 1; selectivity ratio [29]: 1; IC50 [30]: > 100 µg/mL; MIC90 [30]: > 100 µg/mL; GI50 [31]: > 100 µg/mL; GI90 [31]: > 100 µg/mL; selectivity ratio [32]: 1; selectivity ratio [33]: 1 |
| C/C(=N\Nc1nc(-c2ccccc2)cs1)c1sc(-c2ccccc2)nc1C | 7.95 µg/mL (≈ 20.4 µM) | 18.7 µg/mL (≈ 47.9 µM) | 53.8% | 5 | 17.5% | 4.82% | 12 µg/mL (≈ 30.7 µM) | 0.17 µg/mL (≈ 0.435 µM) | 9.46 µg/mL (≈ 24.2 µM) | 11 | 78.5% | > 100 µg/mL | > 100 µg/mL | 75.5% | 77.2% | 8 | > 100 µg/mL | > 100 µg/mL | 11 | 5 | inhibition of growth at 10 µg/mL (Escherichia coli [17]): 56.6%; IC50 [18]: 8.75 µg/mL (≈ 22.4 µM); MIC90 [18]: 21.2 µg/mL (≈ 54.3 µM); inhibition of growth at 3 µg/mL (Staphylococcus aureus [19]): 11.6%; inhibition of growth at 3 µg/mL (Pseudomonas aeruginosa [20]): 10.2%; selectivity ratio [21]: 5; inhibition of growth at 10 µg/mL (Bacillus subtilis [22]): 50.1%; inhibition of growth at 10 µg/mL (Staphylococcus aureus [23]): 53.6%; MIC90 [24]: 15.6 µg/mL (≈ 39.9 µM); selectivity ratio [25]: 8; inhibition of growth at 30 µg/mL (Pseudomonas aeruginosa [26]): 78.2%; selectivity ratio [27]: 5; selectivity ratio [28]: 11; selectivity ratio [29]: 5; IC50 [30]: 0.98 µg/mL (≈ 2.51 µM); MIC90 [30]: 12.8 µg/mL (≈ 32.7 µM); GI50 [31]: > 100 µg/mL; GI90 [31]: > 100 µg/mL; selectivity ratio [32]: 5; selectivity ratio [33]: 8 |
